# Only some compounds are listed: those with a hit (about 3.1% of all), similar ones and a draw of the others.
# NadD inh = inhibitors of S. aureus NadD, primary screen, biochemical, colorimetric, uHTS; Nicotinate-nucleotide adenylyltransferase NadD (Staphylococcus aureus N315); inhibition, % at 20 µM; 0.78% of 360,000 active; purified NadD enzyme, colorimetric absorbance read-out; AID 602399, 2012; in the data active means inhibition above about 26%
# PP5 primary = PP5 phosphatase inhibitors, primary screen, biochemical, fluorescence. purified PP5c, OMFP substrate fluorescence. inhibition, % at 6.7 µM. 0.18% of 320,000 active. AID 1987, 2009;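 active means inhibition above the campaign's mean inhibition across all tested compounds plus 3 SD, cut at about 9.5% in these data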
# Fh CTSL1 inh = Fasciola hepatica cathepsin L1 inhibitors, primary screen, counter-screen for PFM18AAP inhibitor project, biochemical, QFRET, fluorogenic peptide substrate. recombinant F. hepatica cathepsin L1, Z-Leu-Arg-MCA fluorescence. 0.49% of 300,000 active. inhibition, % at 5.96 µM;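 active means inhibition above the mean of all tested compounds plus 3 SD, set per screening campaign, cut at about 17% in these data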
# core dimer inh = inhibitors of HCV core protein dimerization, primary screen, biochemical, TR-FRET, high-throughput; TR-FRET GST/Flag-core106 dimerization, 1536-well; inhibition, % at 5 µM; 0.33% of 300,000 active; AID 1899, 2009;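 active means inhibition above the mean of all tested compounds plus 3 SD, set per screening campaign, cut at about 45% in these data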
#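 test system = GST/Flag-tagged HCV core106 proteins | probe or stimulus = Eu donor and XL665 acceptor anti-tag antibodies | times = compound-protein-antibody incubation 4 h at 22.5 °C | signal = TR-FRET, excitation 340 nm, emission 617 and 671 nm | measure = percent inhibition of core106 dimerization signal | controls = wells lacking GST-core106 and wells with excess unlabelled core106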
# Myeloid diff MLP = induction of myeloid progenitor differentiation, primary screen, cell-based, flow cytometry, MLPCN library; ER-HoxA9 myeloid progenitors, lysozyme-GFP differentiation; calls only at 10 µM; 1% of 360,000 active; AID 624256, 2012;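 active means normalized GFP-positive differentiation at or above the plate's own cutoff, the solvent-only control mean plus 3 SD; inconclusive means no clear call, values can overlap the other calls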;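 further: cells exposed to compound for four days before flow analysis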
# PP1 counter = PP1-alpha phosphatase inhibitors, primary screen, counter-screen for PP5 inhibitor project, biochemical, fluorescence, OMFP substrate, single point | AID 2235, 2010 | inhibition, % at 6.7 µM | 0.9% of 320,000 active | Serine/threonine-protein phosphatase PP1-alpha catalytic subunit (Homo sapiens), P62136 | purified PP1alpha;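 active means inhibition above the mean inhibition of all tested compounds plus 3 SD, computed separately for each screening campaign, cut at about 15% in these data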
# Target sequence (P62136 whole entry, looked up): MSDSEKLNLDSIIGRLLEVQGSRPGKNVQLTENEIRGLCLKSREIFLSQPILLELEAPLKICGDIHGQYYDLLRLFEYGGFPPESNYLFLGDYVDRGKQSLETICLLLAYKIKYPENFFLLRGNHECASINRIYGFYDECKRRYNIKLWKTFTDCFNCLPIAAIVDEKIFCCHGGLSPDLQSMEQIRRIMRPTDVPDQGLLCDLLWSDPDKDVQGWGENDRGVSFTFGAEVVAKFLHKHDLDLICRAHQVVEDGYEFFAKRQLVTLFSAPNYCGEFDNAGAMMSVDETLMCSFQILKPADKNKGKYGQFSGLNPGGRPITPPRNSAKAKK
# A number is an active result; - = inactive; ? = inconclusive; . = no result given; + = active, no number; ! = not active in a repeat.
SMILES,NadD inh,PP5 primary,Fh CTSL1 inh,core dimer inh,Myeloid diff MLP,PP1 counter
COc1ccc(N(CC(=O)NCCSc2ccc(C)cc2)S(=O)(=O)c2ccccc2)c(OC)c1,-,-,-,-,-,-
CN(N)c1nc(C(F)(F)F)nc2ccccc12,-,-,-,-,+,-
Cc1ccc(NC(=O)c2nc[nH]c2C(=O)NCCN(CCNC(=O)c2[nH]cnc2C(=O)Nc2ccc(C)cc2)CCNC(=O)c2[nH]cnc2C(=O)Nc2ccc(C)cc2)cc1,38,.,.,.,-,.
Cc1cc(C)c(C)c(S(=O)(=O)N2CCC(C(=O)N3CCN(c4ccc(F)cc4)CC3)CC2)c1C,-,.,.,.,-,.
Cc1nc(/N=C\c2ccc(N(C)C)cc2)sc1C,-,-,-,-,+,-
O=[N+]([O-])c1ccc(-c2ccc(/C=N/Nc3nc(N4CCCCC4)nc(N4CCCCC4)n3)o2)cc1,-,.,.,.,+,.
O=C1/C(=C/c2ccccc2)SC(=S)N1CC(=O)N1CCCCC1c1cccnc1 (centres undefined),45,-,-,-,?,17
CCn1c2ccc(F)cc2c2nc3ccccc3nc21,-,-,-,-,+,-
Cc1cc(N/N=C/c2ccc(O)cc2O)nc(-n2nc(C)cc2C)n1,-,-,-,-,-,16
CCN(CC(=O)NCc1ccc(F)cc1)CC(=O)Nc1ccccc1-c1ccccc1,-,-,-,-,+,-
CCc1ccc2nc3nc(C)cc(C)c3c(N)c2c1,-,-,-,-,+,-
Cc1ccc(S(=O)(=O)CCC(=O)c2ccc(F)cc2)cc1,-,-,43.1,-,?,-
O=C(CN1C(=O)C2CCCCC2C1=O)OCC(=O)c1ccc(F)cc1 (centres undefined),-,-,.,.,-,-
Cc1ccc(-n2nnnc2-c2ccccc2)cc1,-,-,-,-,-,-
Oc1ccc(N=C/C=C/c2cccc(Br)c2)cc1-c1nc2ccccc2s1,40.7,-,-,-,?,-
CC1CCCCC1NC(=O)COC(=O)CNC(=O)c1cccc(F)c1 (centres undefined),-,-,22,-,-,-
O=C(CSc1nc2ccc(Cl)cc2[nH]1)c1c[nH]c2ccccc12,-,-,-,-,-,-
O=C(NCc1ccco1)c1c2c(nc3ccccc13)CCC2,-,-,-,91,-,-
CCCn1c(=S)[nH]c2cc(C(=O)N3CCN(c4ccc(F)cc4)CC3)ccc2c1=O,-,.,.,.,-,.
COc1cc(/C=C2\C(=O)N(c3ccccc3)N=C2C)ccc1Oc1ccc([N+](=O)[O-])cc1[N+](=O)[O-],36,-,-,-,-,-
Oc1ccc(/C=N/N(c2ccccc2)c2ccccc2)c(O)c1O,37.3,-,-,52.4,-,-
COc1ccc([C@H]2CC(=O)C=C(c3ccc(C(=O)O)cc3)C2)cc1OC,-,-,.,.,-,-
CCN1C(c2ccccc2)=C(c2ccccc2)S/C1=C\C=C1/SC(=S)N(C)C1=O,-,-,-,-,.,-
Cc1cccc(NC(=O)C2CCN(S(=O)(=O)c3cccc4nonc34)CC2)c1,-,-,-,-,-,-
Nc1[nH]c(C(=O)c2ccccc2)c(-c2ccccc2Br)c1C(=O)c1ccccc1,-,.,.,.,-,.
SMILES,NadD inh,PP5 primary,Fh CTSL1 inh,core dimer inh,Myeloid diff MLP,PP1 counter
C[C@H](CO)N1C[C@H](C)[C@@H](CN(C)S(=O)(=O)c2ccccc2)OCc2cnnn2CCCC1=O,-,.,.,.,-,.
COc1ccc(CCCC(=O)NC2CCCCC2)cc1,-,-,-,-,-,-
CC(C)CC1C(=O)N(Cc2cn(CCC3OCCCO3)nn2)CCS(=O)(=O)N1Cc1ccc(-c2cccc(N(C)C)c2)cc1 (centres undefined),-,.,.,.,-,.
COc1ccc(OC)c(S(=O)(=O)CC(O)CS(=O)(=O)c2ccccc2)c1 (centres undefined),-,-,-,-,-,-
COc1ccc(OC)c(-c2c3cc(O)c(=O)cc-3oc3cc(O)c(O)cc23)c1,39,-,-,-,-,-
COc1cc(C)c(C(=O)CC(=O)c2c(C)cc(OC)cc2C)c(C)c1,-,-,-,-,+,-
CCCCn1c(N)c(N(CCOC)C(=O)COC(=O)COc2c(C)cc(C)cc2C)c(=O)[nH]c1=O,-,-,-,-,-,-
O=C(COC(=O)c1ccc([N+](=O)[O-])s1)NC(=O)NCc1ccccc1,-,-,18,-,-,-
COc1ccc(/C=C(/CC(=O)NCc2ccc(Cl)cc2)c2nc3ccccc3s2)cc1,-,-,-,-,-,15
CCN1C(=O)/C(=C/C=C2/Sc3ccc4ccccc4c3N2CCO)SC1=S,-,-,-,-,+,-
CC(C)c1onc(C(=O)NCc2cccs2)c1[N+](=O)[O-],-,-,23,-,-,-
Cc1cc(C)nc(/N=C2\NC(=O)CC(C(=O)O)N2c2ccc(Oc3ccccc3)cc2)n1 (centres undefined),-,-,36.8,-,-,-
COc1ccc(-c2cc(=O)oc3c(C)c(OCC(=O)Nc4cccnc4)ccc23)cc1,-,-,-,-,-,-
CCCNc1ncc2c(=O)[nH][nH]c(=O)c2n1,-,.,.,.,-,.
CCOC(=O)C1Nc2ccc(Br)cc2C2C=CCC12 (centres undefined),-,-,-,50.2,-,-
O=C(CCS(=O)(=O)c1ccccc1)Nc1nc(-c2ccc(F)cc2)cs1,-,-,-,-,+,-
CCN(CC)Cc1c(C)[nH]c2ccc(NC(C)=O)cc2c1=O,-,.,.,.,-,.
CC1=NN(c2nc(-c3ccc(C)cc3)cs2)C(=O)C1N=Nc1ccc2ccccc2c1 (centres undefined),43.7,-,-,-,-,-
C[C@H](CO)N1C[C@H](C)[C@H](CN(C)C(=O)Nc2ccccc2F)OCc2cnnn2CCCC1=O,-,.,.,.,-,.
Cc1nc(-c2ccc(F)cc2)c(CC(=O)N2CCN(S(=O)(=O)c3cccc([N+](=O)[O-])c3)CC2)s1,-,.,.,.,+,.
COc1ccc(Nc2nnc(SCC(=O)NC3CCCC3)s2)cc1,-,.,.,.,-,.
O=C(NCCN1CCCOC1=O)C(=O)NCCN1CCCOC1=O,-,-,-,-,-,-
Cn1c(COc2ccc(Cl)cc2Cl)nnc1SCC(=O)NCC1CCCO1 (centres undefined),-,-,-,-,-,-
COc1cc(C2NC(=O)c3ccccc3O2)ccc1OC(C)C (centres undefined),-,-,-,-,+,-
